Consider 1 molecule from article PMC3244355 (Journal of the American Chemical Society, 2011).

The nature of one data set: photophysical properties. Format: physicochemical. The following applies: for λemi: excited at λmax. Summed up: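 Samples are prepared at 20 μM. Dye–inhibitor conjugate spectra are recorded in 1% DMSO/PBS, pH 7.4, at 25 °C with excitation at 405 nm. Tabulated dye entries are excited at their λmax. Absorption maximum, molar absorptivity, emission maximum and fluorescence quantum yield are reported.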

The test system of data set [1] is HeLa cells. As to the kind of experiment: membrane permeability and localization of free dyes, live-cell imaging. Format: cell-based, human. The following applies: living HeLa cells, 20 μM, 60 minutes, with AlexaFluor546-BSA endocytosis marker. The procedure, abridged: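 Live HeLa cells are incubated for 1 h in 20 μM test dye, with 100 μg/mL AlexaFluor546-labeled BSA as a fluid-phase endocytosis marker. Cells are washed free of dye and imaged live by epifluorescence microscopy using a custom filter set matched to 395/500 excitation/emission. Merged images are used to compare dye distribution with marker-containing endosomal vesicles.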

For data set [2], the system named is HeLa cells. Put plainly: toxicity / cell viability of dye-treated cells. It counts as cell-based, human. The following applies: cells treated for up to 6 h with 100 μM dye.
A short description of data set [3]: chemical stability in aqueous buffer solution. It counts as physicochemical. The following applies: pH 4–9, several days at ambient temperature. The procedure, abridged:
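The test dye is held in aqueous buffer across pH 4–9 at ambient temperature for several days. Absorbance/emission properties are monitored, and the solution is checked for decomposition.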

Another data set can be described thus: solubility. Format: physicochemical. The following applies: variety of solvents.
Setting [4] is: 1%DMSO/PBS pH 7.4, 20 μM sample.

With `CC(C)=[N+]1N=C2C=CC(Br)=CN2[B-]1(F)F` [Compound 16, 6-Bromo-3,3-difluoro-2-(propan-2-ylidene)-2,3-dihydro-[1,2,4,3]triazaborolo[4,5-a]pyridin-2-ium-3-uide], the Φf in the data set “photophysical properties” (setting [4]) is 0.17; in the data set “photophysical properties” (Acetone, 20 μM sample), 0.17; in the data set “photophysical properties” (CH2Cl2, 20 μM sample), 0.22; in “photophysical properties” (MeOH, 20 μM sample), 0.21; in the data set “photophysical properties” (Toluene, 20 μM sample), 0.07. The ε is recorded as 8 600 M^−1cm^−1 in the data set “photophysical properties” (setting [4]); 8 600 M^−1cm^−1 in “photophysical properties” (Acetone, 20 μM sample); 9 300 M^−1cm^−1 in the data set “photophysical properties” (CH2Cl2, 20 μM sample); 8 500 M^−1cm^−1 in “photophysical properties” (MeOH, 20 μM sample); 9 800 M^−1cm^−1 in the data set “photophysical properties” (Toluene, 20 μM sample). Further, the λmax came out at 404 nm in the data set “photophysical properties” (setting [4]); 403 nm in the data set “photophysical properties” (Acetone, 20 μM sample); 408 nm in “photophysical properties” (CH2Cl2, 20 μM sample); 403 nm in “photophysical properties” (MeOH, 20 μM sample); 406 nm in the data set “photophysical properties” (Toluene, 20 μM sample). In addition, the λemi in “photophysical properties” (setting [4]) is 491 nm; in “photophysical properties” (Acetone, 20 μM sample) it was 504 nm; in “photophysical properties” (CH2Cl2, 20 μM sample), 497 nm; in “photophysical properties” (MeOH, 20 μM sample), 493 nm; in the data set “photophysical properties” (Toluene, 20 μM sample), 500 nm. Besides, the cell membrane permeability entry in the data set with HeLa cells [1] was “membrane permeable”. Besides, the “toxicity / effects on cell viability” value with HeLa cells [2] is “no toxicity”. The “chemical stability in aqueous buffer solution” value in data set [3] is listed as “no decomposition in solution was evident”. Also, the solubility in solvents entry in the data set “solubility” is on record as “soluble in a variety of solvents”.
